Source: ChEMBL document CHEMBL3351818, “Synthesis and biological evaluation of novel 3,4-diaryl-1,2,5-selenadiazol analogues of combretastatin A-4” (Eur J Med Chem, 2014)

Key:
Type in all cases: functional, cell-based
[1] = Antiproliferative activity against human SGC7901 cells after 72 hrs by MTT assay; settings: SGC-7901, 72 h
How it was run: (§1)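 Cells were seeded at 1–3 × 10⁴/well, depending on growth rate, and grown 24 h. Triplicate wells were then exposed to agents for 72 h at 37 °C in 5% CO₂. IC50 is the concentration giving 50% absorbance reduction versus vehicle, averaged from ≥3 independent experiments. SGC-7901 and HT-1080 were cultured in RPMI-1640 with 10% FBS.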

[2] = Antiproliferative activity against human HT1080 cells after 72 hrs by MTT assay; settings: HT-1080, 72 h; how it was run: as §1
KB = assay: Antiproliferative activity against human KB cells after 72 hrs by MTT assay; how it was run: as §1

Row | Compound | IC50 [1] [nM] | IC50 [2] [nM] | IC50 (KB) [nM]
1 | COc1ccc(-c2n[se]nc2-c2ccc3c(c2)OCO3)cc1O | 3680 | 730 | 2380
2 | COc1cc(-c2n[se]nc2-c2cccc(OCc3ccccc3)c2)cc(OC)c1OC | > 30000 | > 30000 | 10700
3 | COc1cc(-c2n[se]nc2-c2ccc3ccccc3c2)cc(OC)c1OC | 2350 | 1110 | 770
4 | COc1cc(-c2n[se]nc2-c2ccc(Br)cc2)cc(OC)c1OC | 10900 | 7400 | 7860
5 | COc1ccc(-c2n[se]nc2-c2cc(OC)c(OC)c(OC)c2)cc1Br | > 30000 | 2590 | 3060
6 | CNc1cc(-c2n[se]nc2-c2cc(OC)c(OC)c(OC)c2)ccc1OC | > 30000 | 980 | 1520
7 | COc1ccc(/C=C\c2cc(OC)c(OC)c(OC)c2)cc1O [COMBRETASTATIN A4] | 28 | 7.6 | 13
8 | COc1ccc(-c2n[se]nc2-c2cc(OC)c(OC)c(OC)c2)cc1 | 63 | 84 | 31
9 | COc1cc(-c2n[se]nc2-c2ccc(O)cc2)cc(OC)c1OC | > 30000 | 15000 | 15800
10 | c1ccc2cc(-c3n[se]nc3-c3ccc4c(c3)OCO4)ccc2c1 | 17300 | 23300 | 10400
11 | COc1ccc(-c2n[se]nc2-c2ccc3c(c2)OCO3)cc1N | > 30000 | 13500 | 1870
